According to ChEMBL document CHEMBL1671864, “First assessment in humans of the safety, tolerability, pharmacokinetics, and ex vivo pharmacodynamic antimalarial activity of the new artemisinin derivative artemisone” (Antimicrob Agents Chemother, 2008):
≈ marks a conversion by molar mass, not a printed value.

Legend:
Plasma [1] = test: Half life in healthy human plasma assessed as metabolite BAY 78-1788 Half life at 40 mg, po administered as two 20 mg immediate release tablets daily for 3 days during 10 hrs overnight fasting state measured after 3 day; format: ADME, organism-based; details: in vivo, 72 h
How it was run: (§1)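 Healthy Caucasian males took tablets once daily for 3 days with 240 ml water after a 10-h fast. Heparinised blood was drawn predose and at 0.25–14 h after the first and last doses. Plasma parent drug and metabolites M1–M3 were measured by LC/MS-MS (MRM, deuterated internal standard). Noncompartmental analysis gave Cmax observed, t1/2 = 0.693/kel and MRT = AUMC/AUC. Values are geometric means.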

Plasma [2] = test: Tmax in healthy human plasma assessed as metabolite BAY 78-1788 Tmax at 40 mg, po administered as two 20 mg immediate release tablets daily for 3 days during 10 hrs overnight fasting state measured after 1 day; format: ADME, organism-based; details: in vivo, 24 h
How it was run: (§2)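 Healthy Caucasian men (8 active, 4 placebo per dose) dosed with tablets daily for 3 days after 10-h fast. Lithium-heparin plasma sampled predose and 0.25–14 h after day-1 and day-3 doses, stored frozen. Parent and M1–M3 quantified by LC/MS-MS in positive-ion MRM. Tmax taken directly from observed individual data.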

Plasma [3] = test: Cmax in healthy human plasma assessed as metabolite BAY 78-1788 Cmax at 80 mg, po administered as four 20 mg immediate release tablets daily for 3 days during 10 hrs overnight fasting state measured after 3 day; format: ADME, organism-based; design: dose 80 mg, route oral; details: in vivo, 72 h; how it was run: as §1
Plasma [4] = test: AUC (0 to infinity) in healthy human plasma assessed as metabolite BAY 78-1788 AUC (0 to infinity) at 80 mg, po administered as single ascending doses during 10 hrs overnight fasting state; format: ADME, organism-based; design: dose 80 mg, time infinity, route oral; details: in vivo
How it was run: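 Healthy Caucasian male volunteers, single oral dose of 80 mg as four 20-mg immediate-release tablets, taken with 240 ml water after a 10-h overnight fast. Lithium-heparin venous blood was drawn predose and at 0.25–14 h, and plasma was stored frozen. Metabolites M1/M2/M3 were measured by LC/MS-MS (positive-ion MRM, deuterated internal standard). Noncompartmental analysis, AUC by log-linear trapezoidal rule extrapolated to infinity (Clast/kel), geometric means.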

Plasma [5] = test: Ratio of AUC (0 to infinity) for metabolite BAY 78-1788 to AUC (0 to infinity) for compound in healthy human plasma at 40 mg, po administered as single dose for 3 days measured after 3 days; format: ADME, organism-based; details: in vivo, 72 h
How it was run: (§3)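 Healthy Caucasian men (8 active, 4 placebo per dose) dosed with tablets daily for 3 days after 10-h fast. Plasma sampled 0.25–14 h after first and last doses. Parent and metabolites M1–M3 measured by LC/MS-MS (200 µl plasma). Metabolic ratio is metabolite AUC0-∞ divided by parent AUC0-∞ (log-linear trapezoidal, extrapolated by last concentration/kel). First vs third dose compared by paired t test.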

Plasma [6] = test: Cmax in healthy human plasma assessed as metabolite BAY 78-1788 Cmax at 80 mg, po administered as single ascending doses during 10 hrs overnight fasting state; format: ADME, organism-based; design: dose 80 mg, route oral; details: in vivo
How it was run: (§4)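 Healthy Caucasian male volunteers, single oral dose with 240 ml water after a 10-h overnight fast. Heparinised venous blood was drawn predose and at 0.25–14 h. Plasma was stored frozen. Parent drug and metabolites M1–M3 were measured by LC/MS-MS (MRM, deuterated internal standard). Noncompartmental analysis gave Cmax observed, t1/2 = 0.693/kel (terminal regression) and MRT = AUMC/AUC. Values are geometric means.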

Plasmodium falciparum = test: Antimalarial activity against Plasmodium falciparum K1 in human plasma assessed as inhibition of hypoxanthine uptake by intraerythrocytic malaria parasites by hypoxanthine incorporation assay; format: functional, organism-based
How it was run: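 K1 or TM90-C2A parasites were sorbitol-synchronized and cultured in RPMI 1640. Drug was diluted in drug-free human serum (0.04–40 ng/ml) or subject plasma was diluted twofold (8–8,192). Parasites were added at 2% hematocrit, 1% parasitemia (>95% rings), and [3H]hypoxanthine uptake was measured over 48 h. IC50 or ID50 came from concentration or dilution-response curves. Equivalent concentration = ID50 × IC50.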

Plasma [7] = test: Cmax in healthy human plasma assessed as metabolite BAY 78-1788 Cmax at 40 mg, po administered as two 20 mg immediate release tablets daily for 3 days during 10 hrs overnight fasting state measured after 3 day; format: ADME, organism-based; design: dose 40 mg, route oral; details: in vivo, 72 h; how it was run: as §1
Plasma [8] = test: AUC in healthy human plasma assessed as metabolite BAY 78-1788 AUC at 40 mg, po administered as two 20 mg immediate release tablets daily for 3 days during 10 hrs overnight fasting state measured after 3 day; format: ADME, organism-based; design: dose 40 mg, time < 10 hr, route oral; details: in vivo
How it was run: (§5)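 Healthy Caucasian male volunteers took 40 mg (two 20-mg IR tablets) or 80 mg (four tablets) orally once daily for 3 days, with 240 ml water after a 10-h fast. Plasma was sampled predose to 14 h after the first and last doses. M1/M2/M3 were quantified by LC/MS-MS MRM against a D4-labelled internal standard. Cmax was read from observed data and AUC by log-linear trapezoidal rule, noncompartmental, geometric means.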

Plasma [9] = test: Tmax in healthy human plasma assessed as metabolite BAY 78-1788 Tmax at 80 mg, po administered as four 20 mg immediate release tablets daily for 3 days during 10 hrs overnight fasting state measured after 1 day; format: ADME, organism-based; details: in vivo, 24 h; how it was run: as §2
Plasma [10] = test: Half life in healthy human plasma assessed as metabolite BAY 78-1788 Half life at 80 mg, po administered as four 20 mg immediate release tablets daily for 3 days during 10 hrs overnight fasting state measured after 3 day; format: ADME, organism-based; details: in vivo, 72 h; how it was run: as §1
Plasma [11] = test: Half life in healthy human plasma assessed as metabolite BAY 78-1788 Half life at 80 mg, po administered as four 20 mg immediate release tablets daily for 3 days during 10 hrs overnight fasting state measured after 1 day; format: ADME, organism-based; details: in vivo, 24 h; how it was run: as §1
Plasma [12] = test: Tmax in healthy human plasma assessed as metabolite BAY 78-1788 Tmax at 40 mg, po administered as two 20 mg immediate release tablets daily for 3 days during 10 hrs overnight fasting state measured after 3 day; format: ADME, organism-based; details: in vivo, 72 h; how it was run: as §2
Plasma [13] = test: Half-life in healthy human plasma assessed as metabolite BAY 78-1788 half-life at 80 mg, po administered as single ascending doses during 10 hrs overnight fasting state; format: ADME, organism-based; details: in vivo; how it was run: as §4
Plasma [14] = test: Ratio of AUC (0 to infinity) for metabolite BAY 78-1788 to AUC (0 to infinity) for compound in healthy human plasma at 80 mg, po administered as single dose for 3 days measured after 1 day; format: ADME, organism-based; details: in vivo, 24 h; how it was run: as §3
Plasma [15] = test: Ratio of AUC (0 to infinity) for metabolite BAY 78-1788 to AUC (0 to infinity) for compound in healthy human plasma at 40 mg, po administered as single dose for 3 days measured after 1 day; format: ADME, organism-based; details: in vivo, 24 h; how it was run: as §3
Plasma [16] = test: Half life in healthy human plasma assessed as metabolite BAY 78-1788 Half life at 40 mg, po administered as two 20 mg immediate release tablets daily for 3 days during 10 hrs overnight fasting state measured after 1 day; format: ADME, organism-based; details: in vivo; how it was run: as §1
Plasma [17] = test: AUC in healthy human plasma assessed as metabolite BAY 78-1788 AUC at 80 mg, po administered as four 20 mg immediate release tablets daily for 3 days during 10 hrs overnight fasting state measured after 1 day; format: ADME, organism-based; design: dose 80 mg, time < 10 hr, route oral; details: in vivo; how it was run: as §5
Plasma [18] = test: Ratio of AUC (0 to infinity) for metabolite BAY 78-1788 to AUC (0 to infinity) for compound in healthy human plasma at 80 mg, po administered as single dose for 3 days measured after 3 days; format: ADME, organism-based; details: in vivo, 72 h; how it was run: as §3
Plasma [19] = test: AUC in healthy human plasma assessed as metabolite BAY 78-1788 AUC at 80 mg, po administered as four 20 mg immediate release tablets daily for 3 days during 10 hrs overnight fasting state measured after 3 day; format: ADME, organism-based; design: dose 80 mg, time < 10 hr, route oral; details: in vivo; how it was run: as §5
Plasma [20] = test: Cmax in healthy human plasma assessed as metabolite BAY 78-1788 Cmax at 80 mg, po administered as four 20 mg immediate release tablets daily for 3 days during 10 hrs overnight fasting state measured after 1 day; format: ADME, organism-based; design: dose 80 mg, route oral; details: in vivo, 24 h; how it was run: as §1
Plasma [21] = test: Cmax in healthy human plasma assessed as metabolite BAY 78-1788 Cmax at 40 mg, po administered as two 20 mg immediate release tablets daily for 3 days during 10 hrs overnight fasting state measured after 1 day; format: ADME, organism-based; design: dose 40 mg, route oral; details: in vivo, 24 h; how it was run: as §5
Plasma [22] = test: Tmax in healthy human plasma assessed as metabolite BAY 78-1788 Tmax at 80 mg, po administered as four 20 mg immediate release tablets daily for 3 days during 10 hrs overnight fasting state measured after 3 day; format: ADME, organism-based; details: in vivo, 72 h; how it was run: as §2
Plasma [23] = test: AUC in healthy human plasma assessed as metabolite BAY 78-1788 AUC at 40 mg, po administered as two 20 mg immediate release tablets daily for 3 days during 10 hrs overnight fasting state measured after 1 day; format: ADME, organism-based; design: dose 40 mg, time < 10 hr, route oral; details: in vivo; how it was run: as §5

## C[C@H]1[C@H](N2CCS(=O)(=O)CC2)O[C@@H]2O[C@]3(C)C[C@H](O)[C@H]4[C@H](C)CC[C@@H]1[C@@]24OO3
Plasma [1]
  t1/2: 1.28 h
Plasma [2]
  Tmax: 1.75 h
Plasma [3]
  Cmax: 66.5 ng/mL
Plasma [4]
  AUC: 379.9 ng·h/mL
Plasma [5]
  Ratio: 0.65
Plasma [6]
  Cmax: 108.9 ng/mL
Plasmodium falciparum
  IC50: 0.0257 µg/mL (≈ 0.0616 µM)
Plasma [7]
  Cmax: 36.4 ng/mL
Plasma [8]
  AUC: 115.1 ng·h/mL
Plasma [9]
  Tmax: 2 h
Plasma [10]
  t1/2: 1.44 h
Plasma [11]
  t1/2: 1.59 h
Plasma [12]
  Tmax: 2 h
Plasma [13]
  t1/2: 1.36 h
Plasma [14]
  Ratio: 0.91
Plasma [15]
  Ratio: 0.71
Plasma [16]
  t1/2: 1.31 h
Plasma [17]
  AUC: 302.4 ng·h/mL
Plasma [18]
  Ratio: 0.82
Plasma [19]
  AUC: 263 ng·h/mL
Plasma [20]
  Cmax: 87.2 ng/mL
Plasma [21]
  Cmax: 40.6 ng/mL
Plasma [22]
  Tmax: 2.5 h
Plasma [23]
  AUC: 117.3 ng·h/mL
